Experimental data: ChEMBL document CHEMBL4689842, “EUbOPEN Chemogenomics Library wave 1” (2021)

Tested on: Fibroblast
Assay: Multiplex assay against human fibroblast
Type: toxicity, cell-based
Summary of the method: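 Live cells were stained at seeding with Hoechst33342, BioTracker Green Microtubule Cytoskeleton Dye, MitoTracker Red and Annexin V Alexa Fluor 680. Following compound addition, they were imaged on a CQ1 microscope at 37°C and 5% CO2 and gated by CellPathfinder machine learning into Hoechst high-intensity objects or normal cells, with normal cells split into healthy, pyknosed or fragmented nuclei and pyknosed cells into mitotic or apoptotic. Tubulin, mitochondrial-mass and membrane-permeability phenotypes are per cents of healthy-nucleus cells.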

[1] = 12 h, 1 µM, compound concentration 1 uM, replicate 1
[2] = 12 h, 1 µM, compound concentration 1 uM, replicate 2
[3] = 12 h, 10 µM, compound concentration 10 uM, replicate 1
[4] = 12 h, 10 µM, compound concentration 10 uM, replicate 2
[5] = 24 h, 1 µM, compound concentration 1 uM, replicate 1
[6] = 24 h, 1 µM, compound concentration 1 uM, replicate 2
[7] = 24 h, 10 µM, compound concentration 10 uM, replicate 1
[8] = 24 h, 10 µM, compound concentration 10 uM, replicate 2
[9] = 48 h, 1 µM, compound concentration 1 uM, replicate 1
[10] = 48 h, 1 µM, compound concentration 1 uM, replicate 2
[11] = 48 h, 10 µM, compound concentration 10 uM, replicate 1
[12] = 48 h, 10 µM, compound concentration 10 uM, replicate 2

Cc1ccc(C(=O)Nc2cccc(C(F)(F)F)c2)cc1Nc1nc(-c2cccnc2)nc2c1cnn2C
Population Apoptotic (%) [1]: 61% | Population Fragmented Nuclei (%) [1]: 34% | Population Healthy Nuclei (%) [1]: 29% | Population Hoechst High Intensity Objects (%) [1]: 10% | Population Membrane Permeable-Phenotype (%) [1]: 28% | Population Mitochondria Different-Phenotype (%) [1]: 3% | Population Mitotic Cells (%) [1]: 38% | Population Normal (%) [1]: 89% | Population Pyknosed Nuclei (%) [1]: 35% | Population Tubulin-Different-Phenotype (%) [1]: 53% | Total Cell Count [1]: 122 | Population Apoptotic (%) [2]: 50% | Population Fragmented Nuclei (%) [2]: 14% | Population Healthy Nuclei (%) [2]: 73% | Population Hoechst High Intensity Objects (%) [2]: 3% | Population Membrane Permeable-Phenotype (%) [2]: 6% | Population Mitochondria Different-Phenotype (%) [2]: 25% | Population Mitotic Cells (%) [2]: 50% | Population Normal (%) [2]: 96% | Population Pyknosed Nuclei (%) [2]: 12% | Population Tubulin-Different-Phenotype (%) [2]: 14% | Total Cell Count [2]: 101 | Population Apoptotic (%) [3]: 65% | Population Fragmented Nuclei (%) [3]: 24% | Population Healthy Nuclei (%) [3]: 33% | Population Hoechst High Intensity Objects (%) [3]: 13% | Population Membrane Permeable-Phenotype (%) [3]: 34% | Population Mitochondria Different-Phenotype (%) [3]: 37% | Population Mitotic Cells (%) [3]: 34% | Population Normal (%) [3]: 86% | Population Pyknosed Nuclei (%) [3]: 41% | Population Tubulin-Different-Phenotype (%) [3]: 88% | Total Cell Count [3]: 121 | Population Apoptotic (%) [4]: 61% | Population Fragmented Nuclei (%) [4]: 18% | Population Healthy Nuclei (%) [4]: 42% | Population Hoechst High Intensity Objects (%) [4]: 8% | Population Membrane Permeable-Phenotype (%) [4]: 78% | Population Mitochondria Different-Phenotype (%) [4]: 92% | Population Mitotic Cells (%) [4]: 38% | Population Normal (%) [4]: 91% | Population Pyknosed Nuclei (%) [4]: 39% | Population Tubulin-Different-Phenotype (%) [4]: 100% | Total Cell Count [4]: 66 | Population Apoptotic (%) [5]: 66% | Population Fragmented Nuclei (%) [5]: 40% | Population Healthy Nuclei (%) [5]: 41% | Population Hoechst High Intensity Objects (%) [5]: 14% | Population Membrane Permeable-Phenotype (%) [5]: 19% | Population Mitochondria Different-Phenotype (%) [5]: 5% | Population Mitotic Cells (%) [5]: 33% | Population Normal (%) [5]: 85% | Population Pyknosed Nuclei (%) [5]: 17% | Population Tubulin-Different-Phenotype (%) [5]: 43% | Total Cell Count [5]: 142 | Population Apoptotic (%) [6]: 27% | Population Fragmented Nuclei (%) [6]: 12% | Population Healthy Nuclei (%) [6]: 72% | Population Hoechst High Intensity Objects (%) [6]: 3% | Population Membrane Permeable-Phenotype (%) [6]: 7% | Population Mitochondria Different-Phenotype (%) [6]: 29% | Population Mitotic Cells (%) [6]: 72% | Population Normal (%) [6]: 96% | Population Pyknosed Nuclei (%) [6]: 14% | Population Tubulin-Different-Phenotype (%) [6]: 16% | Total Cell Count [6]: 101 | Population Apoptotic (%) [7]: 85% | Population Fragmented Nuclei (%) [7]: 27% | Population Healthy Nuclei (%) [7]: 34% | Population Hoechst High Intensity Objects (%) [7]: 10% | Population Membrane Permeable-Phenotype (%) [7]: 42% | Population Mitochondria Different-Phenotype (%) [7]: 44% | Population Mitotic Cells (%) [7]: 14% | Population Normal (%) [7]: 89% | Population Pyknosed Nuclei (%) [7]: 37% | Population Tubulin-Different-Phenotype (%) [7]: 81% | Total Cell Count [7]: 124 | Population Apoptotic (%) [8]: 90% | Population Fragmented Nuclei (%) [8]: 26% | Population Healthy Nuclei (%) [8]: 11% | Population Hoechst High Intensity Objects (%) [8]: 20% | Population Membrane Permeable-Phenotype (%) [8]: 100% | Population Mitochondria Different-Phenotype (%) [8]: 75% | Population Mitotic Cells (%) [8]: 9% | Population Normal (%) [8]: 79% | Population Pyknosed Nuclei (%) [8]: 61% | Population Tubulin-Different-Phenotype (%) [8]: 100% | Total Cell Count [8]: 77 | Population Apoptotic (%) [9]: 42% | Population Fragmented Nuclei (%) [9]: 59% | Population Healthy Nuclei (%) [9]: 36% | Population Hoechst High Intensity Objects (%) [9]: 23% | Population Membrane Permeable-Phenotype (%) [9]: 15% | Population Mitochondria Different-Phenotype (%) [9]: 0% | Population Mitotic Cells (%) [9]: 57% | Population Normal (%) [9]: 76% | Population Pyknosed Nuclei (%) [9]: 4% | Population Tubulin-Different-Phenotype (%) [9]: 59% | Total Cell Count [9]: 189 | Population Apoptotic (%) [10]: 75% | Population Fragmented Nuclei (%) [10]: 65% | Population Healthy Nuclei (%) [10]: 32% | Population Hoechst High Intensity Objects (%) [10]: 22% | Population Membrane Permeable-Phenotype (%) [10]: 12% | Population Mitochondria Different-Phenotype (%) [10]: 3% | Population Mitotic Cells (%) [10]: 25% | Population Normal (%) [10]: 77% | Population Pyknosed Nuclei (%) [10]: 2% | Population Tubulin-Different-Phenotype (%) [10]: 63% | Total Cell Count [10]: 231 | Population Apoptotic (%) [11]: 66% | Population Fragmented Nuclei (%) [11]: 45% | Population Healthy Nuclei (%) [11]: 38% | Population Hoechst High Intensity Objects (%) [11]: 21% | Population Membrane Permeable-Phenotype (%) [11]: 40% | Population Mitochondria Different-Phenotype (%) [11]: 18% | Population Mitotic Cells (%) [11]: 33% | Population Normal (%) [11]: 78% | Population Pyknosed Nuclei (%) [11]: 16% | Population Tubulin-Different-Phenotype (%) [11]: 88% | Total Cell Count [11]: 165 | Population Apoptotic (%) [12]: 60% | Population Fragmented Nuclei (%) [12]: 56% | Population Hoechst High Intensity Objects (%) [12]: 25% | Population Membrane Permeable-Phenotype (%) [12]: 14% | Population Mitochondria Different-Phenotype (%) [12]: 64% | Population Mitotic Cells (%) [12]: 40% | Population Normal (%) [12]: 74% | Population Pyknosed Nuclei (%) [12]: 4% | Population Tubulin-Different-Phenotype (%) [12]: 95% | Total Cell Count [12]: 146
